# Results reported in the RNAGym collection of RNA variant scans (doi:10.1126/science.aae0568).
# Fewer inactive variants are shown than the library holds.
# B1: tRNA (parent)
# chain: GUUCCGUUGGCGUAAUGGUAACGCGUCUCCCUCCUAAGGAGAAGACUGCGGGUUCGAGUCCCGUACGGAACG
# Variants of: B1
# Assay: yeast fitness relative to wild type (ratio to wild type); higher = fitter; tRNA-Arg(CCU), competitive growth, 37 C, YPD
# Procedure, shortened: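 Amplicons of the tRNA-Arg(CCU) gene were sequenced, 100-nucleotide paired-end, from the start population and from each end population of a pooled yeast competition. The competition, in six parallel replicates, lasted 24 hours in YPD at 37°C. Fitness relative to wild type was calculated from changes in genotype frequencies. Genotypes had to have ≥ 100 starting reads, and estimates < 0.5 were set to 0.5.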
row,Variant,yeast fitness
1,GUUCCGUUAGCGUAAUGGUAUCGCGUCUCCCUCCUAAGCAGAAGACUGCGGGUUCGAGUCCCGUACGGAACG [G9A A21U G39C],≤ 0.5
2,GUUCCGUUGGCGUAAUGGUAACGCGUCUCCCUCCUAAGGAGAAGACUGCGGAUUCGAGUCCCGUACGGACCG [G52A A70C],0.675
3,GUUCCGUUGGCGUAAUGGUAACGCGUAUCCCUCCUAAGGAGAAGACUGCGGGUUCGAGUCCCGUACGUAACG [C27A G68U],0.805
4,GUUCCGUUGCCGUAAUGGUAACGCGUCUCCCUGCUAAGGAGAAGAGUGCGGGUUCGAGUCCGGUACGGAACG [G10C C33G C46G C62G],≤ 0.5
5,GUUCCGUUGGCGUAAUGGUAACGCGUCUCCCUCAUAUGGAGAAGACUGCGGGUUCGAGUCCCCUACGGAACG [C34A A37U G63C],≤ 0.5
6,GUUCCGUUGGCGUAAUGGUAACGCGUCUCCCUCCUAAGGAGAAGACUGCUGGUUCGAGUCCCGUACAGAACG [G50U G67A],0.821
7,GUUCCGUUGGCGUUAUGGUAACGCGUCUCCCUCCUAAGGAGAAGACUGCUGGUUCGAGUCCCGUACGGAACG [A14U G50U],0.601
8,GUUCCGUUGGCGUAAUGGUAGCGCGUCUCCCUCCUAAGGAGAAGAUUGCGGGUUCGAGUCCUGUACGGAACG [A21G C46U C62U],1.1
9,GUUUCGUUGGCGUAAUGGUAACGCGUCUUCUUCCUAAGGAGAAGACUGCGGGUUCGAGCCCCGUACGGAACG [C4U C29U C31U U59C],≤ 0.5
10,GUUCCGUUGGCGUAAUCGUAACGGGUCUCCCUCCUAAGGAGAAGACUCCGGGUUCGAGUCCCGUACGGAACG [G17C C24G G48C],≤ 0.5
11,GUUCCGUUGGUGUAAUGGAACCGCGUCUCCCUCCUAAGGAGGAGACUGCGGGUUCGAGUCCCGUACGGAACG [C11U U19A A21C A42G],0.568
12,GUUCCGUUGGCGUAAUGGUAACGCGUGUCCCUCCUAAGGAGACGACUGCGGGUUCGAGUCCUGUACGGAACG [C27G A43C C62U],0.599
13,GUUCUGGUGGCGUAAUGGUAACGCGUCUCCCUCCUAAGGAGAAGACUGCGGGUUCGAGUCCCGUACGGAACG [C5U U7G],0.894
14,GUUCCGUUGGCGUAAUGGUAACGCGUCUCGCUCCUAAGGCGAAGACUGCGGGUUCGAGUCCCGUACGGAACG [C30G A40C],0.595
15,GUUCCGUUGGCGUAAUGGUAAGGCGUUUCCCUCCUAAGGAGAAGACUGCGGGUUCGAGUCCCGUACGGAACG [C22G C27U],0.884
16,GUUCCGUUAGCGUAAUGGUAACGCGUCUCCCUCCUAAGGAGAAGACUGCGGGUUCGAGACCCGUAAGGAACG [G9A U59A C66A],0.55
17,GUUCCGUUGGCGUAAUGGUAACGCGUCUCCCUCCUAAGGUGAAGACUGGGGGUUCCAGUCCCGUACGGCACG [A40U C49G G56C A69C],≤ 0.5
18,GUUCCGUUGGCGUAAUGGCAACGCGUAUCGCUCCUAAGGAGAAGACUGCGGGUACAAGUCCCGUACGGAACG [U19C C27A C30G U54A G56A],0.671
19,GAUCCGUUGGCGUAAUGGUAACGCGUCUGCCUCCUAAGGAGAAGACGGGGGGUGCGAGUCCCGUACGGAACG [U2A C29G U47G C49G U54G],≤ 0.5

row,Variant,yeast fitness
1,GUUCCGUUGGCGUAAUGGUAACGCGUCUCCCUCCUAAGGACAAGACUGCGGGUUCGAGUCCCGUACGGACCG [G41C A70C],0.858
2,GUUCCGUUGGCGUAAUGGUACCGCGUCUCCCUCCUAAGGAGAAGACUGCGGGUUCGAGUCUCGUACGGAACG [A21C C61U],0.679
3,GUACCGUUGGCGUAAUGGUAACGCGUUUCCCUCCUGAGGAGAAGACUGCGGGUUCGAGUCCCGUACGGAACG [U3A C27U A36G],0.594
4,GUUCCGUUGGCGUAAUGAUAACGCGUCUCCCUCCUAAGGAGAAGAAUGCGGGUUCGAGUCCCGCACGGAACG [G18A C46A U64C],0.535
5,GUUCCGUUGGCGUAAUGGUAACGGGUGUCCCUCCUAAGGCGAAGACAGCGGGUUCGAGUCCCGUACGGAACG [C24G C27G A40C U47A],≤ 0.5
6,GUUCCGUUGGCGUAAUCGUAACGCGUCUCCCUCCUAAGCAGAAGUCUGCGGGUUCGACUCCCGUACGGAACG [G17C G39C A45U G58C],≤ 0.5
7,GUUCCGUUCGCGUCAUGGUAACGCGUCUCCCUCCUAAGGAGAACACUGCGGGUUCGUGUCCCGUACGGAACG [G9C A14C G44C A57U],≤ 0.5
8,GUUCCGUUGGCGUUAAGGUAACGCGUCUCCCUCCUAAGGAGAAGACUGCGGGUUCGAGUCCCGUACGGAACG [A14U U16A],0.667
9,GUUCCGUUGGCGUAAUGGUAACGCGUCUCCCUCCUGAGGAGAAGACUGCGGAUUCGAGUCCGGUACGGAACG [A36G G52A C62G],≤ 0.5
10,GUUCUGUUGGCGUAAUGGUAACGCGUCUCCCUCCUAAGGAGAAGCCUGCGGGUUUGAGUCCCGUACGCAACG [C5U A45C C55U G68C],0.57
11,GUUCCGUUGGCGGAAUGGUAACGCGUCUCCCUCCUAAGGAGAAGACUGAGGCUUCGAGUCCCGUACGGAACG [U13G C49A G52C],≤ 0.5
12,GUUCCGUUGGCGAAAUGGUAACGCGUCUCCCUCCUAACGAGAAGACUGCGGGUUCGAGUCCCGUACGGAACG [U13A G38C],0.619
13,GUUCCGAUGCCGUAAUGGUAAUGCGUGUCCCUCCUAAGGAGAAGACUGCGGGUUCGAGUCCCGUACAGAACG [U7A G10C C22U C27G G67A],≤ 0.5
14,GUUCCGUUGGCGUAAUGGUAACGCGUCUCCCUCCUAUGGAGCAGACUGCGGGUUUGAGUCCCGUACGGUACG [A37U A42C C55U A69U],≤ 0.5
15,GGUCCGUUGGCGUAAUGGUAACGCAUCUCCCUCCUAAGGAGAAGACUGCGGGUUCGAGUCCCGUCCGGAACG [U2G G25A A65C],0.637
16,GUUCCGUUGGCGUAAUGGUAACGCGUCUCCCUCCAAAGGAGAAGACUGCGGGUUCGAGUUCCGUACGGAACG [U35A C60U],≤ 0.5
17,GUUCCAUUGGCGUAAUGGUAACGCGUCUCCCUCCUAAGGAGAAGACAGCGGGUUCGAGUCCCGAACGGAACG [G6A U47A U64A],≤ 0.5
18,GUUCAGUUGGCGUAAUGGUAACGCGUCUCCCUCCUAAGGAGAAGACUGCGGGUUCGAGUUCCGUAUGGAACG [C5A C60U C66U],≤ 0.5
19,GUUCGGUUGGGGUAAUGGUAACGCGUCUCCCUCCUAAGGAGAAGACUGCGGGUUCGAGUCCCGUACGGAUCG [C5G C11G A70U],≤ 0.5
